Measured values published in ChEMBL document CHEMBL1127648, “Synthesis of 2-piperazinylbenzothiazole and 2-piperazinylbenzoxazole derivatives with 5-HT3 antagonist and 5-HT4 agonist properties” (J Med Chem, 1994).

What was measured:
Cavia porcellus [1] = organism: Cavia porcellus; assay: The compound was evaluated for the percentage inhibition in guinea pig ileum stimulated with 10 uM 5-HT and tested at fixed concentration of 10 uM; type: functional
Method in brief: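 Guinea pig ileum in oxygenated physiological solution with 1 μM methysergide at 37 °C, isometric recording, 0.5 g resting tension. Response to 10 μM 5-HT set as 100%. After 30 min incubation with compound at 10 μM, 5-HT was re-added; response expressed as % of the previous 5-HT response.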

[2] = biological target: T1, Serotonin 3 (5-HT3) receptor (Rattus norvegicus, UniProt P35563+Q9JJ16); assay: Inhibition of [3H]BRL-43694 binding to rat 5-hydroxytryptamine 3 receptor; type: protein-complex assay
T1 sequence (P35563 whole entry): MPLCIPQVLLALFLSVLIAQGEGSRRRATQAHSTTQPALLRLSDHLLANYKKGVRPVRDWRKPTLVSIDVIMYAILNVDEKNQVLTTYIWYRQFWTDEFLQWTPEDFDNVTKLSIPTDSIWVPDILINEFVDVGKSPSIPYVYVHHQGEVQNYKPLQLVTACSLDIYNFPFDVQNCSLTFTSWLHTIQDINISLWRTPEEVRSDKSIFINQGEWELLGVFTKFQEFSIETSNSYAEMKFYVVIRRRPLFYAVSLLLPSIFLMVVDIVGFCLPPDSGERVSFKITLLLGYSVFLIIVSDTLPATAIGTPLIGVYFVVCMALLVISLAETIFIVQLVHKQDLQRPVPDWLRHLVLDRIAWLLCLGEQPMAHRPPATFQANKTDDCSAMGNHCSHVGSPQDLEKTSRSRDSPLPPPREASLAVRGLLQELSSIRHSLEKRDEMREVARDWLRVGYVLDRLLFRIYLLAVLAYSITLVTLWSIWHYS
T1 sequence (Q9JJ16 whole entry): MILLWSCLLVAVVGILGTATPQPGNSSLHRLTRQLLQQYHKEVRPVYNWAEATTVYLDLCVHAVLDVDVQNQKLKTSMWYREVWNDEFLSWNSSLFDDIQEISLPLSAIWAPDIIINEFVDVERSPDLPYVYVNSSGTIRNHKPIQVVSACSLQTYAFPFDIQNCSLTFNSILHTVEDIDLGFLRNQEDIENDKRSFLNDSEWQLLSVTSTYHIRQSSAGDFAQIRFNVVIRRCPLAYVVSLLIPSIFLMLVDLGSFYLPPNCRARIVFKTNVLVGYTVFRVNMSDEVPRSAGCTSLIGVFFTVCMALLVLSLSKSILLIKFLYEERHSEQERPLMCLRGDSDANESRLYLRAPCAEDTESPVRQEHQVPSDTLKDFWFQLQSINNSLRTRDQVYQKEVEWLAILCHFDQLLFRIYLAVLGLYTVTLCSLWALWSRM

D(2) dopamine receptor = D(2) dopamine receptor (Rattus norvegicus, UniProt P61169); assay: Displacement of [3H]spiroperidol from D2 dopamine receptor
Rattus norvegicus [3] = organism: Rattus norvegicus; assay: The compound was evaluated for the percentage inhibition in rat aorta stimulated with 30 uM 5-HT and tested at fixed concentration of 10 uM; type: functional
[4] = biological target: T2, Serotonin 1 (5-HT1) receptor (Rattus norvegicus, UniProt P28564+P30940+P19327+P28565); assay: The compound was evaluated for the binding affinity towards 5-hydroxytryptamine 1 using [3H]5-HT as radioligand; type: protein assay
Method in brief: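 Membranes were resuspended with 0.1% ascorbic acid and 10 μM pargyline. Incubated with 0.3 nM [3H]-5-HT and varying test concentrations at 37 °C for 10 min, then filtered and counted by scintillation.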

Rattus norvegicus [5] = assay: The compound was evaluated for the percentage increase in gastric emptying for a dose of 10 mg/kg perorally in rat; type: functional, Stomach; conditions: route oral
Method in brief: (§1)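 Wistar rats (160 ± 10 g) fasted overnight, dosed orally with vehicle or compound. After 60 min, gavage with 40 steel spheroids (1 mm) in 2 mL 3% carboxymethylcellulose. Killed by CO2 60 min later; spheroids left in the stomach were counted. Emptying is expressed as a percentage of paired controls.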

[6] = biological target: T2, Serotonin 1 (5-HT1) receptor; assay: Binding affinity towards 5-hydroxytryptamine 1 receptor using [3H]5-HT as radioligand; type: protein assay
Method in brief: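 Rat cortex homogenized in 50 mM Tris-HCl and preincubated at 37 °C for 10 min. Membranes were resuspended with 0.1% ascorbic acid and 10 μM pargyline. Incubated with 0.3 nM [3H]-5-HT and varying test concentrations at 37 °C for 10 min, then filtered and counted by scintillation. IC50 is the mean of 4–6 experiments.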

Rattus norvegicus [7] = organism: Rattus norvegicus; assay: (§2) The compound was evaluated for the value in rat isolated esophageal tunica muscularis mucose; set-up: species or system Esophagus muscularis mucosa
Method in brief: (§3)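 Rat oesophageal tunica muscularis mucosae was isolated by removing the muscularis propria. Strips were held in Tyrode's solution (pH 7.4) at 37 °C, aerated with 95% O2/5% CO2, under 250 mg tension, and equilibrated 60 min. Relaxation of carbachol-induced contraction was measured. Paired concentration-effect curves were run in the same preparation, first to 5-HT, then to the test agonist. ECR = IC40 test agonist/IC40 5-HT. Mean of 8 experiments.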

Rattus norvegicus [8] = organism: Rattus norvegicus; assay: The compound was evaluated for the intrinsic activity in rat isolated esophageal tunica muscularis mucose; type: functional
Method in brief: (§4)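 Inner smooth-muscle tube of rat oesophagus (external muscularis propria removed), held in Tyrode's solution at 37 °C, pH 7.4, aerated 95% O2/5% CO2, under 250 mg tension, equilibrated 60 min. Relaxation of carbachol-induced contraction measured from agonist concentration-effect curves. Means of 8 experiments (24 for 5-HT).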

Rattus norvegicus [9] = organism: Rattus norvegicus; assay: Ability of compounds to relax oesophagus expressed as equipotent concentration ratio (ECR) where ECR = IC40 test agonist / IC40 5-HT; type: functional; method in brief: as §3
[10] = biological target: Serotonin 3 (5-HT3) receptor (Rattus norvegicus) (UniProt P35563+Q9JJ16); assay: Inhibition dose for 50 percent antagonism for 5-hydroxytryptamine 3 receptor in vivo in rats; type: functional, organism-based
Method in brief: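 Male Sprague-Dawley rats (500–550 g) under urethane (1 g/kg ip), with heart rate taken from the carotid pressure signal. 5-HT 4 μg/kg iv bolus every 15 min elicited von Bezold-Jarisch bradycardia. […] ID50 by Litchfield-Wilcoxon.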

Cavia porcellus [11] = organism: Cavia porcellus; assay: The compound was evaluated for the pA2 value that was estimated using 2-methyl-5-HT in five to seven different tissues in guinea pig ileum; type: functional; conditions: read-out: pA2 (converted)
Method in brief: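 Guinea pig ileum in oxygenated physiological solution with 1 μM methysergide at 37 °C, isometric contractions at 0.5 g tension.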

Rattus norvegicus [12] = assay: The compound was evaluated for the percentage increase in gastric emptying for a dose of 10 mg/kg perorally in rat.; type: functional, Stomach; conditions: route oral; method in brief: as §1
Rattus norvegicus [13] = assay: The compound was evaluated for the percentage increase in gastric emptying for a dose of 7.5 mg/kg perorally in rat.; type: functional, Stomach; conditions: route oral; method in brief: as §1
[14] = The compound was evaluated for equipotent concentration ratio (ECR). whereECR = IC40 test agonist / IC40 5-HT; type: functional
Method in brief: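 Rat oesophageal tunica muscularis mucosae precontracted with carbachol. Two concentration-effect curves were run in the same strip, first to 5-HT and then to 5-HT or the test agonist. […] Only paired experiments were used.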

Rattus norvegicus [15] = assay: The compound was evaluated for the percentage increase in gastric emptying for a dose of 5 mg/kg perorally in rat.; type: functional, Stomach; conditions: route oral; method in brief: as §1
Rattus norvegicus [16] = organism: Rattus norvegicus; assay: Agonist potency in rat isolated esophageal tunica muscularis mucose.; type: functional; method in brief: as §4
Rattus norvegicus [17] = assay: The compound was evaluated for the percentage increase in gastric emptying for a dose of 1 mg/kg perorally in rat; type: functional, Stomach; conditions: route oral; method in brief: as §1
Rattus norvegicus [18] = assay: The compound was evaluated for the percentage increase in gastric emptying for a dose of 5 mg/kg perorally in rat; type: functional, Stomach; conditions: route oral; method in brief: as §1
Rattus norvegicus [19] = assay: The compound was evaluated for the percentage increase in gastric emptying for a dose of 7.5 mg/kg perorally in rat; type: functional, Stomach; conditions: route oral; method in brief: as §1
Rattus norvegicus [20] = organism: Rattus norvegicus; assay: The compound was evaluated for the value in rat isolated esophageal tunica muscularis mucose in rat; type: functional; method in brief: as §4
Rattus norvegicus [21] = organism: Rattus norvegicus; assay: The compound was evaluated for pEC50 of 5-HT in rat isolated esophageal tunica muscularis mucose; conditions: in vitro
Rattus norvegicus [22] = organism: Rattus norvegicus; assay: as §2; type: functional; method in brief: as §3

D(2) dopamine receptor, sequence (P61169 whole entry): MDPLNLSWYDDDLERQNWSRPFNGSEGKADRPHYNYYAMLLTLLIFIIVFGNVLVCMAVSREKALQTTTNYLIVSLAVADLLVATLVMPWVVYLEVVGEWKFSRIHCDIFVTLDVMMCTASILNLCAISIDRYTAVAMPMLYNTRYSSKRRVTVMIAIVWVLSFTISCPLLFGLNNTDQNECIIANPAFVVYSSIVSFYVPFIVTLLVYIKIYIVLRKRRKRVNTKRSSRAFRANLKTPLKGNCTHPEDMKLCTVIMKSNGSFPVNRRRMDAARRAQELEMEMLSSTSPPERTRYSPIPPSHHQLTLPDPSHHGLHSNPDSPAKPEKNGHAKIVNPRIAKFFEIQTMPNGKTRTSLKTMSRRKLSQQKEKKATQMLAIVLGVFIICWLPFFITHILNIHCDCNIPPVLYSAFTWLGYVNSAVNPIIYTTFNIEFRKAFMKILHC

Structure (SMILES)	Inhibition (Cavia porcellus [1])	IC50 [2]	IC50 (D(2) dopamine receptor)	Inhibition (Rattus norvegicus [3])	Increase (Rattus norvegicus [5])	IC50 [6]	other results
CCOc1ccccc1N1CCN(c2nc3ccccc3s2)CC1	-22.2%	> 10 µM	> 10 µM	10.3%			IC50 [4]: > 10 µM
CCN(CC)CCNC(=O)c1cc(Cl)c(N)cc1OC [METOCLOPRAMIDE]					37.1%		
Clc1cccc(N2CCN(c3nc4ccccc4s3)CC2)c1	-21.9%	> 10 µM	> 10 µM			> 10 µM	
Oc1ccccc1N1CCN(c2nc3ccccc3o2)CC1	46.1%	> 10 µM	> 10 µM	29.1%	-30.2%	> 10 µM	
Cc1[nH]c2ccc(O)cc2c1CCN							CL (Rattus norvegicus [7]): 4.9%; Intrinsic activity (Rattus norvegicus [8]): 1; Ratio (Rattus norvegicus [9]): 643
c1ccc(CN2CCN(c3nc4ccccc4s3)CC2)cc1	74.4%	0.033 µM	> 10 µM	14.8%	44.6%	> 0.00001 M	ID50 [10]: 0.16 mg/kg; Kb (Cavia porcellus [11]): 0.501 µM
c1ccc(CN2CCN(c3nc4ccccc4o3)CC2)cc1	48.8%	> 10 µM	> 10 µM	21.9%	15.1%	> 10 µM	
c1ccc2sc(N3CCN(Cc4ccc5c(c4)OCO5)CC3)nc2c1	74.5%	0.95 µM	> 10 µM	21.2%		> 10 µM	Increase (Rattus norvegicus [12]): 62.8%; Intrinsic activity (Rattus norvegicus [8]): 0.91; Increase (Rattus norvegicus [13]): 43.3%; Ratio [14]: 22; ID50 [10]: 0.18 mg/kg; Increase (Rattus norvegicus [15]): 45%; Kb (Cavia porcellus [11]): 0.316 µM; EC50 (Rattus norvegicus [16]): 0.263 µM
O=C(c1ccc(F)cc1)C1CCN(CCn2c(=O)[nH]c3ccccc3c2=O)CC1 [KETANSERIN]				90%			
Cc1nccn1CC1CCc2c(c3ccccc3n2C)C1=O (stereo not given) [ONDANSETRON]							Increase (Rattus norvegicus [17]): 44.2%
Oc1ccccc1N1CCN(c2nc3ccccc3s2)CC1	40.8%	> 10 µM	> 10 µM	49.3%	-14.2%	> 10 µM	
c1ccc2oc(N3CCN(Cc4ccc5c(c4)OCO5)CC3)nc2c1	55.8%	> 10 µM	> 10 µM	19.4%	23.1%	> 10 µM	
COc1ccccc1N1CCN(c2nc3ccccc3s2)CC1	43%	> 10 µM	> 10 µM	7.1%	-27.5%	> 10 µM	
COc1cc(N)c(Cl)cc1C(=O)NC1CCN(CCCOc2ccc(F)cc2)CC1OC (stereo not given) [CISAPRIDE]	98.1%				67%		Intrinsic activity (Rattus norvegicus [8]): 0.92; Increase (Rattus norvegicus [18]): 47.2%; Kb (Cavia porcellus [11]): 0.001 µM; Increase (Rattus norvegicus [19]): 59.5%; EC50 (Rattus norvegicus [20]): 0.0589 µM
NCCc1c[nH]c2ccc(O)cc12 [SEROTONIN]							pEC50 (Rattus norvegicus [21]): 7.91; Intrinsic activity (Rattus norvegicus [22]): 1
COc1ccccc1N1CCN(c2nc3ccccc3o2)CC1	25.6%	> 10 µM	> 10 µM	14.7%		> 10 µM	
